Data taken from ChEMBL document CHEMBL1165943, “Design and synthesis of new anticancer pyrimidines with multiple-kinase inhibitory effect” (Bioorg Med Chem, 2010).
Calls of active or inactive are those of the source. The rule behind the calls is not given here.

How the values were obtained:
UACC-257 = assay: Growth inhibition of human UACC257 cells after 48 hrs by sulforhodamine B assay; format: functional, cell-based; conditions: UACC-257, 48 h; for CC50: read-out: LC50 (the source's name)
Summary of the method: (§1)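 Cells grown in RPMI 1640 with 5% FBS and 2 mM L-glutamine, seeded at 5,000–40,000 cells/well according to doubling time. After 24 h, time-zero plates are TCA-fixed. Five concentrations (10-fold or ½log dilutions, DMSO stocks) are applied for 48 h at 37 °C, 5% CO₂. Cells are TCA-fixed, SRB-stained and read at 515 nm. IC₅₀ is taken from [(Ti−Tz)/(C−Tz)]×100 = 50.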

OVCAR-5 = assay: Growth inhibition of human OVCAR5 cells after 48 hrs by sulforhodamine B assay; format: functional, cell-based; conditions: OVCAR-5, 48 h; for CC50: read-out: LC50 (the source's name); summary of the method: as §1
TK-10 = assay: Growth inhibition of human TK10 cells after 48 hrs by sulforhodamine B assay; format: functional, cell-based; conditions: TK-10, 48 h; for CC50: read-out: LC50 (the source's name); summary of the method: as §1
BT-549 = assay: Growth inhibition of human BT549 cells after 48 hrs by sulforhodamine B assay; format: functional, cell-based; conditions: BT-549, 48 h; for CC50: read-out: LC50 (the source's name)
Summary of the method: (§2)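 Five-dose SRB assay. Cells in RPMI 1640 with 5% FBS and 2 mM L-glutamine were seeded at 5,000–40,000 cells/well, with a TCA-fixed time-zero plate (Tz) taken at 24 h. Compound stocks were in DMSO, serially diluted 10-fold or ½-log to five concentrations, and incubated 48 h at 37 °C. Plates were stained with SRB and read at 515 nm. IC₅₀ was taken where [(Ti−Tz)/(C−Tz)]×100 = 50.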

HL-60(TB) = assay: Cytotoxicity against human HL-60(TB) cells assessed as cell growth at 0.001 uM after 48 hrs by sulforhodamine B assay; format: functional; conditions: HL-60, 48 h, read-out: Activity
Summary of the method: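 Five-concentration HL-60(TB) test in RPMI 1640 with 5% FBS and 2 mM L-glutamine. Cells are plated at 5,000–40,000/well and a TCA-fixed time-zero plate is read at drug addition after 24 h. Drug is dissolved in DMSO and given as five 10-fold or ½log dilutions for 48 h at 37 °C, 5% CO2. Settled cells are fixed with TCA, stained with SRB and read at 515 nm.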

MOLT-4 = assay: Cytotoxicity against human MOLT4 cells assessed as cell growth at 100 nM after 48 hrs by sulforhodamine B assay; format: functional; conditions: MOLT-4, 48 h, read-out: Activity
NCI-H322M = assay: Cytotoxicity against human NCI-H322M cells assessed as cell growth at 100 nM after 48 hrs by sulforhodamine B assay; format: functional; conditions: read-out: Activity
OVCAR-8 = assay: Cytotoxicity against human OVCAR8 cells assessed as cell growth at 100 nM after 48 hrs by sulforhodamine B assay; format: functional; conditions: OVCAR-8, 48 h, read-out: Activity
A549 = assay: Cytotoxicity against human A549 cells assessed as cell growth at 0.01 uM after 48 hrs by sulforhodamine B assay; format: functional; conditions: A549, 48 h, read-out: Activity
Summary of the method: (§3)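 Cells grown in RPMI 1640 with 5% FBS and 2 mM L-glutamine, seeded at 5,000–40,000 cells/well by doubling time. Time-zero plates TCA-fixed after 24 h. Five concentrations (10-fold or half-log dilutions from DMSO stock) added; 48 h at 37 °C, 5% CO2. Cold TCA fixation (final 10%, 60 min, 4 °C), 0.4% SRB stain, dye solubilized in 10 mM trizma base, A515.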

SF-268 = assay: Cytotoxicity against human SF268 cells assessed as cell growth at 0.01 uM after 48 hrs by sulforhodamine B assay; format: functional; conditions: SF-268, 48 h, read-out: Activity
SNB-19 [1] = assay: Cytotoxicity against human SNB19 cells assessed as cell growth at 0.01 uM after 48 hrs by sulforhodamine B assay; format: functional; conditions: SNB-19, 48 h, read-out: Activity
M14 = assay: Cytotoxicity against human M14 cells assessed as cell growth at 10 uM after 48 hrs by sulforhodamine B assay; format: functional; conditions: M14, 48 h, read-out: Activity
SK-MEL-2 = assay: Cytotoxicity against human SK-MEL-2 cells assessed as cell growth at 10 uM after 48 hrs by sulforhodamine B assay; format: functional; conditions: SK-MEL-2, 48 h, read-out: Activity
UACC-62 [2] = assay: Cytotoxicity against human UACC62 cells assessed as cell growth at 10 uM after 48 hrs by sulforhodamine B assay; format: functional; conditions: UACC-62, 48 h, read-out: Activity
SK-OV-3 [3] = assay: Cytotoxicity against human SKOV3 cells assessed as cell growth at 10 uM after 48 hrs by sulforhodamine B assay; format: functional; conditions: SK-OV-3, 48 h, read-out: Activity
NCI-H23 = assay: Cytotoxicity against human NCI-H23 cells assessed as cell growth at 1 uM after 48 hrs by sulforhodamine B assay; format: functional; conditions: NCI-H23, 48 h, read-out: Activity
COLO 205 [4] = assay: Cytotoxicity against human COLO205 cells assessed as cell growth at 1 uM after 48 hrs by sulforhodamine B assay; format: functional; conditions: COLO 205, 48 h, read-out: Activity; summary of the method: as §3
SNB-19 [5] = assay: Cytotoxicity against human SNB19 cells assessed as cell growth at 1 uM after 48 hrs by sulforhodamine B assay; format: functional; conditions: SNB-19, 48 h, read-out: Activity
UACC-62 [6] = assay: Cytotoxicity against human UACC62 cells assessed as cell growth at 0.01 uM after 48 hrs by sulforhodamine B assay; format: functional; conditions: UACC-62, 48 h, read-out: Activity
IGROV-1 = assay: Cytotoxicity against human IGROV1 cells assessed as cell growth at 0.01 uM after 48 hrs by sulforhodamine B assay; format: functional; conditions: IGROV-1, 48 h, read-out: Activity
SK-OV-3 [7] = assay: Cytotoxicity against human SKOV3 cells assessed as cell growth at 0.01 uM after 48 hrs by sulforhodamine B assay; format: functional; conditions: SK-OV-3, 48 h, read-out: Activity
ACHN = assay: Cytotoxicity against human ACHN cells assessed as cell growth at 0.01 uM after 48 hrs by sulforhodamine B assay; format: functional; conditions: read-out: Activity; summary of the method: as §3
MDA-MB-435 = assay: Cytotoxicity against human MDA-MB-435 cells assessed as cell growth at 1 uM after 48 hrs by sulforhodamine B assay; format: functional; conditions: MDA-MB-435, 48 h, read-out: Activity
K562 = assay: Growth inhibition of human K562 cells after 48 hrs by sulforhodamine B assay; format: functional, cell-based; conditions: for CC50: read-out: LC50 (the source's name); summary of the method: as §1
COLO 205 [8] = assay: Growth inhibition of human COLO205 cells after 48 hrs by sulforhodamine B assay; format: functional, cell-based; conditions: COLO 205, 48 h; for CC50: read-out: LC50 (the source's name); summary of the method: as §2
SF-295 = assay: Growth inhibition of human SF295 cells after 48 hrs by sulforhodamine B assay; format: functional, cell-based; conditions: SF-295, 48 h; for CC50: read-out: LC50 (the source's name); summary of the method: as §1

CC(=O)Nc1cccc(-c2ccc(-c3ccnc(NC(=O)Nc4cc(C(F)(F)F)cc(C(F)(F)F)c4)n3)cn2)c1.Cl
GI50 (UACC-257): 1.69 µM | IC50 (UACC-257): 1.69 µM | TGI (UACC-257): 4.32 µM | CC50 (UACC-257): 13.2 µM | GI50 (OVCAR-5): 11.8 µM | IC50 (OVCAR-5): 11.8 µM | TGI (OVCAR-5): 24.5 µM | CC50 (OVCAR-5): 50.8 µM | GI50 (TK-10): 16.8 µM | IC50 (TK-10): 16.8 µM | TGI (TK-10): 39.8 µM | CC50 (TK-10): 94.1 µM | GI50 (BT-549): 7.07 µM | IC50 (BT-549): 7.07 µM | TGI (BT-549): 20.4 µM | CC50 (BT-549): 46.3 µM | growth at 0.001 µM (HL-60(TB)): 95% | growth at 0.1 µM (MOLT-4): 69% | growth at 0.1 µM (NCI-H322M): 69% | growth at 0.1 µM (OVCAR-8): 85% | growth at 0.01 µM (A549): 67% | growth at 0.01 µM (SF-268): 95% | growth at 0.01 µM (SNB-19 [1]): 96% | growth at 10 µM (M14): 100% | growth at 10 µM (SK-MEL-2): -83% | growth at 10 µM (UACC-62 [2]): 100% | growth at 10 µM (SK-OV-3 [3]): -63% | growth at 1 µM (NCI-H23): -16% | growth at 1 µM (COLO 205 [4]): 52% | growth at 1 µM (SNB-19 [5]): 29% | growth at 0.01 µM (UACC-62 [6]): 92% | growth at 0.01 µM (IGROV-1): 95% | growth at 0.01 µM (SK-OV-3 [7]): 98% | growth at 0.01 µM (ACHN): 90% | growth at 1 µM (MDA-MB-435): -18% | TGI (K562): inactive | GI50 (K562; K562, 48 h): 1.87 µM | IC50 (K562; K562, 48 h): 1.87 µM | CC50 (K562; K562, 48 h): > 100 µM | GI50 (COLO 205 [8]): 11 µM | IC50 (COLO 205 [8]): 11 µM | TGI (COLO 205 [8]): > 100 µM | CC50 (COLO 205 [8]): > 100 µM | GI50 (SF-295): 1.27 µM | IC50 (SF-295): 1.27 µM | TGI (SF-295): 6.19 µM | CC50 (SF-295): > 100 µM

CC(=O)c1ccccc1-c1ccc(-c2ccnc(NC(=O)Nc3cc(N4CCOCC4)cc(C(F)(F)F)c3)n2)cn1
GI50 (UACC-257): 15.9 µM | IC50 (UACC-257): > 100 µM | TGI (UACC-257): > 100 µM | CC50 (UACC-257): > 100 µM | GI50 (OVCAR-5): > 100 µM | IC50 (OVCAR-5): > 100 µM | TGI (OVCAR-5): > 100 µM | CC50 (OVCAR-5): > 100 µM | GI50 (TK-10): > 100 µM | IC50 (TK-10): 5.46 µM | TGI (TK-10): > 100 µM | CC50 (TK-10): > 100 µM | TGI (BT-549): > 100 µM | CC50 (BT-549): > 100 µM | growth at 0.001 µM (HL-60(TB)): 92% | growth at 0.1 µM (MOLT-4): 75% | growth at 0.1 µM (NCI-H322M): 99% | growth at 0.1 µM (OVCAR-8): 66% | growth at 0.01 µM (A549): 102% | growth at 0.01 µM (SF-268): 90% | growth at 0.01 µM (SNB-19 [1]): 98% | growth at 10 µM (M14): 86% | growth at 10 µM (SK-MEL-2): -9% | growth at 10 µM (UACC-62 [2]): 63% | growth at 10 µM (SK-OV-3 [3]): 41% | growth at 1 µM (NCI-H23): 52% | growth at 1 µM (COLO 205 [4]): 106% | growth at 1 µM (SNB-19 [5]): 85% | growth at 0.01 µM (UACC-62 [6]): 94% | growth at 0.01 µM (IGROV-1): 96% | growth at 0.01 µM (SK-OV-3 [7]): 113% | growth at 0.01 µM (ACHN): 99% | growth at 1 µM (MDA-MB-435): 71% | GI50 (K562; K562, 48 h): > 100 µM | IC50 (K562; K562, 48 h): > 100 µM | TGI (K562; K562, 48 h): > 100 µM | CC50 (K562; K562, 48 h): > 100 µM | GI50 (COLO 205 [8]): > 63.2 µM | IC50 (COLO 205 [8]): > 100 µM | TGI (COLO 205 [8]): > 100 µM | CC50 (COLO 205 [8]): > 100 µM | GI50 (SF-295): 40.2 µM | IC50 (SF-295): 9.04 µM | TGI (SF-295): > 100 µM | CC50 (SF-295): > 100 µM
